How the values were obtained:
[1] = tested on: CCRF-CEM; experiment: Cytostatic activity against human CEM cells after 3 days by coulter counter analysis; type: functional, cell-based; settings: 72 h
Method in brief: (§1)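 CEM T-lymphocyte cultures exposed to compound, 3 days at 37 °C; living cells counted by Coulter counter; IC50 is the concentration inhibiting proliferation by 50%.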

[2] = tested on: L1210; experiment: Cytostatic activity against mouse L1210 cells after 2 days by coulter counter analysis; type: functional, cell-based; settings: L1210, 48 h
Method in brief: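 Murine leukemia L1210 cultures exposed to compound, 2 days at 37 °C; living cells counted by Coulter counter; IC50 is the concentration inhibiting proliferation by 50%.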

[3] = tested on: MCF7; experiment: Cytostatic activity against human MCF7 cells after 4 days by coulter counter analysis; settings: MCF7, 96 h
[4] = tested on: HeLa; experiment: Cytostatic activity against human HeLa cells after 4 days by coulter counter analysis; type: functional, cell-based; settings: 96 h
Method in brief: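 HeLa cervix carcinoma cultures exposed to compound, 4 days at 37 °C; viable cells counted by Coulter counter; IC50 is the concentration giving 50% inhibition of proliferation.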

[5] = tested on: CCRF-CEM; experiment: Ratio of IC50 for human dCK-deficient CEM cells to IC50 for human CEM cells; type: functional
[6] = tested on: CCRF-CEM; experiment: Cytostatic activity against human dCK-deficient CEM cells after 3 days by coulter counter analysis; type: functional, cell-based; settings: 72 h; method in brief: as §1
[7] = molecular target: Deoxycytidine kinase (Homo sapiens) (UniProt P27707); experiment: Activity at recombinant dCK (unknown origin) at 100 uM by HPLC analysis
Deoxycytidine kinase (Homo sapiens), sequence (P27707 whole entry, looked up): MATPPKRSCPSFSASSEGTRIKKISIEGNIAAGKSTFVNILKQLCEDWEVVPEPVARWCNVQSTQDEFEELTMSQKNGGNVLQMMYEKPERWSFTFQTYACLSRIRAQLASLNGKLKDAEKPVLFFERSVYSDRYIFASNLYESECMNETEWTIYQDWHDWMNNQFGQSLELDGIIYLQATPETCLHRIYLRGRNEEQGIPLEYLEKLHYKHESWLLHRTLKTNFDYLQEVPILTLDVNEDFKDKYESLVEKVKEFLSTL

[8] = tested on: Serum; experiment: Prodrug conversion in human serum assessed as dFdU formation at 100 uM up to 240 mins by HPLC analysis; type: ADME, cell-free; settings: 4 h
Method in brief: (§2)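 Compound at 100 μM in 50% human serum in PBS, 37 °C; aliquots taken at 0, 60 and 240 min; reverse-phase RP-18 HPLC (acetonitrile/H₂O) resolving dFdU and gemcitabine.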

[9] = tested on: Liver; experiment: Prodrug conversion in mouse liver at 100 uM after 2 hrs by HPLC analysis; type: ADME, tissue-based
Method in brief: (§3)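 Compound at 100 μM in murine liver extract in PBS, 37 °C; sampled at 0, 30 and 120 min; reverse-phase RP-18 HPLC (acetonitrile/H₂O) resolving dFdU and gemcitabine.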

[10] = tested on: Serum; experiment: Prodrug conversion in human serum assessed as gemicitabine formation at 100 uM by HPLC analysis; type: ADME, cell-free; method in brief: as §2
[11] = tested on: Liver; experiment: Prodrug conversion in mouse liver assessed as dFdU formation at 100 uM after 2 hrs by HPLC analysis; type: ADME, tissue-based; method in brief: as §3
[12] = tested on: Serum; experiment: Metabolic stability in human serum assessed as dFdU formation at 100 uM up to 240 mins by HPLC analysis; type: ADME, cell-free; settings: 4 h; method in brief: as §2
[13] = tested on: Liver; experiment: Prodrug conversion in mouse liver assessed as dFdU formation at 100 uM by HPLC analysis; type: ADME, tissue-based; method in brief: as §3
[14] = tested on: Liver; experiment: Prodrug conversion in mouse liver assessed as gemicitabine formation at 100 uM by HPLC analysis; type: ADME, tissue-based; method in brief: as §3

SMILES | IC50 [1] | IC50 [2] | IC50 [3] | IC50 [4] | Ratio IC50 [5] | IC50 [6] | Activity [7] | Stability [8] | Stability [9] | Stability [10] | Stability [11] | Stability [12] | Drug metabolism [8] | Drug metabolism [13] | Drug metabolism [14] | Drug metabolism [10]
O=c1nc(NCCCCCCCCCCCF)ccn1[C@@H]1O[C@H](CO)[C@@H](O)C1(F)F | 28000 nM | 28000 nM | 26000 nM | 17000 nM | 4.8 | 134000 nM | – | – | – | – | – | – | – | – | – | –
C=CCCCCCCCCCCC(=O)Nc1ccn([C@@H]2O[C@H](CO)[C@@H](O)C2(F)F)c(=O)n1 | 69 nM | 21 nM | 7.9 nM | 13 nM | – | 6800 nM | < 1% | – | – | – | – | – | – | – | – | –
O=C(CCCCCCCCCCF)Nc1ccn([C@@H]2O[C@H](CO)[C@@H](O)C2(F)F)c(=O)n1 | 59 nM | 53 nM | 7.7 nM | 11 nM | – | 7200 nM | < 1% | – | – | – | – | – | – | – | – | –
C=CCCCCCCCCC(=O)Nc1ccn([C@@H]2O[C@H](CO)[C@@H](O)C2(F)F)c(=O)n1 | 71 nM | 18 nM | 6.2 nM | 12 nM | – | 12000 nM | – | – | – | – | – | – | – | – | – | –
CCCCCCCCCCC(=O)Nc1ccn([C@@H]2O[C@H](CO)[C@@H](O)C2(F)F)c(=O)n1 | 60 nM | 14 nM | 5.3 nM | 8.9 nM | – | 5800 nM | – | – | – | – | – | – | – | – | – | –
C=CCCCCCCC(=O)Nc1ccn([C@@H]2O[C@H](CO)[C@@H](O)C2(F)F)c(=O)n1 | 140 nM | 24 nM | 7.9 nM | 42 nM | – | 20000 nM | – | – | – | – | – | – | – | – | – | –
O=c1nc(NCCCCCCCCCCCO)ccn1[C@@H]1O[C@H](CO)[C@@H](O)C1(F)F | 86000 nM | 29000 nM | 27000 nM | 22000 nM | 2 | 140000 nM | – | Stable | Stable | Stable | Stable | – | – | – | – | –
CCCC(CCC)C(=O)Nc1ccn([C@@H]2O[C@H](CO)[C@@H](O)C2(F)F)c(=O)n1 [LY-2334737] | 5200 nM | 1100 nM | 550 nM | 760 nM | – | 161000 nM | – | – | – | – | – | – | – | – | – | –
Nc1ccn([C@@H]2O[C@H](CO)[C@@H](O)C2(F)F)c(=O)n1 [GEMCITABINE] | 69 nM | 13 nM | 7.2 nM | 9.9 nM | – | 7600 nM | 15% | – | – | – | – | Unstable | – | – | – | –
O=C(CCCCCCCCCCO)Nc1ccn([C@@H]2O[C@H](CO)[C@@H](O)C2(F)F)c(=O)n1 | 240 nM | 23 nM | 8.1 nM | 49 nM | – | 19000 nM | – | – | – | – | – | – | Active | Active | Active | Active
C=CCCCCCCCCCNc1ccn([C@@H]2O[C@H](CO)[C@@H](O)C2(F)F)c(=O)n1 | 13000 nM | 7000 nM | 28000 nM | 3400 nM | 4.6 | 60000 nM | – | – | – | – | – | – | – | – | – | –
